Laboratory results taken from ChEMBL document CHEMBL3734675, “Synthesis, antimycobacterial and antibacterial activity of fluoroquinolone derivatives containing an 3-alkoxyimino-4-(cyclopropylanimo)methylpyrrolidine moiety” (2015).
Converted amounts (≈) assume the structure as drawn.

Tests used:
Type in all cases: functional
[1] = tested on: Pseudomonas aeruginosa; experiment: Antibacterial activity against Pseudomonas aeruginosa 14-15 after 18 to 24 hrs by two-fold serial dilution method
How it was run: (§1)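 Twofold serial dilution in agar media against Gram-positive and Gram-negative strains. Plates incubated at 35 °C for 18–24 h. MIC read as the lowest compound concentration giving complete inhibition of bacterial growth.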

[2] = tested on: Klebsiella pneumoniae; experiment: Antibacterial activity against Klebsiella pneumoniae 14-4 after 18 to 24 hrs by two-fold serial dilution method; how it was run: as §1
[3] = tested on: Pseudomonas aeruginosa; experiment: Antibacterial activity against Pseudomonas aeruginosa 14-9 after 18 to 24 hrs by two-fold serial dilution method; how it was run: as §1
[4] = tested on: Staphylococcus aureus; experiment: Antibacterial activity against methicillin-resistant Staphylococcus aureus 14-4 after 18 to 24 hrs by two-fold serial dilution method
How it was run: (§2)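 Agar media, standard twofold serial dilution. MIC is the lowest concentration giving complete inhibition of bacterial growth after incubation at 35 °C for 18–24 h. Ciprofloxacin and levofloxacin were run as comparators.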

[5] = tested on: Klebsiella pneumoniae; experiment: Antibacterial activity against extended-spectrum beta-lactamase producing Klebsiella pneumoniae 14-18 after 18 to 24 hrs by two-fold serial dilution method; how it was run: as §1
[6] = tested on: Staphylococcus aureus; experiment: Antibacterial activity against methicillin-sensitive Staphylococcus aureus 14-4 after 18 to 24 hrs by two-fold serial dilution method; how it was run: as §1
[7] = tested on: Klebsiella pneumoniae; experiment: Antibacterial activity against Klebsiella pneumoniae 14-1 after 18 to 24 hrs by two-fold serial dilution method; how it was run: as §1
[8] = tested on: Enterococcus faecium; experiment: Antibacterial activity against Enterococcus faecium 14-2 after 18 to 24 hrs by two-fold serial dilution method; how it was run: as §1
[9] = tested on: Escherichia coli; experiment: Antibacterial activity against Escherichia coli ATCC 25922 after 18 to 24 hrs by two-fold serial dilution method; how it was run: as §1
[10] = tested on: Pseudomonas aeruginosa; experiment: Antibacterial activity against Pseudomonas aeruginosa 14-16 after 18 to 24 hrs by two-fold serial dilution method; how it was run: as §1
[11] = tested on: Staphylococcus epidermidis; experiment: Antibacterial activity against methicillin-sensitive Staphylococcus epidermidis 14-2 after 18 to 24 hrs by two-fold serial dilution method; how it was run: as §1
[12] = tested on: Staphylococcus epidermidis; experiment: Antibacterial activity against methicillin-resistant Staphylococcus epidermidis 14-21 after 18 to 24 hrs by two-fold serial dilution method; how it was run: as §2
[13] = tested on: Staphylococcus epidermidis; experiment: Antibacterial activity against methicillin-resistant Staphylococcus epidermidis 14-39 after 18 to 24 hrs by two-fold serial dilution method; how it was run: as §2
[14] = tested on: Staphylococcus epidermidis; experiment: Antibacterial activity against methicillin-resistant Staphylococcus epidermidis 14-22 after 18 to 24 hrs by two-fold serial dilution method; how it was run: as §2
[15] = tested on: Enterococcus faecalis; experiment: Antibacterial activity against Enterococcus faecalis 14-1 after 18 to 24 hrs by two-fold serial dilution method; how it was run: as §1
[16] = tested on: Klebsiella pneumoniae; experiment: Antibacterial activity against extended-spectrum beta-lactamase producing Klebsiella pneumoniae 14-17 after 18 to 24 hrs by two-fold serial dilution method; how it was run: as §1
[17] = tested on: Enterococcus faecium; experiment: Antibacterial activity against Enterococcus faecium 14-5 after 18 to 24 hrs by two-fold serial dilution method; how it was run: as §1
[18] = tested on: Staphylococcus aureus; experiment: Antibacterial activity against methicillin-sensitive Staphylococcus aureus 14-3 after 18 to 24 hrs by two-fold serial dilution method; how it was run: as §1
[19] = tested on: Enterococcus faecalis; experiment: Antibacterial activity against Enterococcus faecalis 14-2 after 18 to 24 hrs by two-fold serial dilution method; how it was run: as §1
[20] = tested on: Staphylococcus aureus; experiment: Antibacterial activity against Staphylococcus aureus CMCC 26003 after 18 to 24 hrs by two-fold serial dilution method; how it was run: as §1
[21] = tested on: Pseudomonas aeruginosa; experiment: Antibacterial activity against Pseudomonas aeruginosa 14-14 after 18 to 24 hrs by two-fold serial dilution method; how it was run: as §1
[22] = tested on: Klebsiella pneumoniae; experiment: Antibacterial activity against Klebsiella pneumoniae 14-2 after 18 to 24 hrs by two-fold serial dilution method; how it was run: as §1
[23] = tested on: Escherichia coli; experiment: Antibacterial activity against extended-spectrum beta-lactamase producing Escherichia coli 14-1 after 18 to 24 hrs by two-fold serial dilution method; how it was run: as §1
[24] = tested on: Staphylococcus aureus; experiment: Antibacterial activity against methicillin-resistant Staphylococcus aureus 14-5 after 18 to 24 hrs by two-fold serial dilution method; how it was run: as §2
[25] = tested on: Escherichia coli; experiment: Antibacterial activity against Escherichia coli 14-1 after 18 to 24 hrs by two-fold serial dilution method; how it was run: as §1
[26] = tested on: Escherichia coli; experiment: Antibacterial activity against Escherichia coli 14-2 after 18 to 24 hrs by two-fold serial dilution method; how it was run: as §1
[27] = tested on: Enterococcus faecium; experiment: Antibacterial activity against Enterococcus faecium 14-6 after 18 to 24 hrs by two-fold serial dilution method; how it was run: as §1
[28] = tested on: Staphylococcus epidermidis; experiment: Antibacterial activity against methicillin-resistant Staphylococcus epidermidis 14-37 after 18 to 24 hrs by two-fold serial dilution method; how it was run: as §2
[29] = tested on: Staphylococcus aureus; experiment: Antibacterial activity against methicillin-sensitive Staphylococcus aureus 14-1 after 18 to 24 hrs by two-fold serial dilution method; how it was run: as §1
[30] = tested on: Streptococcus pneumoniae; experiment: Antibacterial activity against methicillin-resistant Streptococcus pneumoniae ATCC 19615 after 18 to 24 hrs by two-fold serial dilution method; how it was run: as §2
[31] = tested on: Klebsiella pneumoniae; experiment: Antibacterial activity against extended-spectrum beta-lactamase producing Klebsiella pneumoniae 14-19 after 18 to 24 hrs by two-fold serial dilution method; how it was run: as §1
[32] = tested on: Pseudomonas aeruginosa; experiment: Antibacterial activity against Pseudomonas aeruginosa ATCC 27853 after 18 to 24 hrs by two-fold serial dilution method; how it was run: as §1
[33] = tested on: Klebsiella pneumoniae; experiment: Antibacterial activity against Klebsiella pneumoniae 14-3 after 18 to 24 hrs by two-fold serial dilution method; how it was run: as §1
[34] = tested on: Escherichia coli; experiment: Antibacterial activity against extended-spectrum beta-lactamase producing Escherichia coli 14-2 after 18 to 24 hrs by two-fold serial dilution method; how it was run: as §1

Compound O=C(O)c1cn(C2CC2)c2nc(N3C/C(=N/OCc4ccccc4)C(CNC4CC4)C3)c(F)cc2c1=O (stereo not drawn) has an MIC [1] of 128 mg/L (≈ 253 µM), an MIC [2] of over 128 mg/L and an MIC [3] of 64 mg/L (≈ 127 µM). For the same compound, the MIC [4] was over 128 mg/L, the MIC [5] was 128 mg/L (≈ 253 µM) and the MIC [6] was 8 mg/L (≈ 15.8 µM). It also gave an MIC [7] of 64 mg/L (≈ 127 µM), an MIC [8] of 16 mg/L (≈ 31.6 µM) and an MIC [9] of 4 mg/L (≈ 7.91 µM). For the same compound, the MIC [10] was 64 mg/L (≈ 127 µM), the MIC [11] was 64 mg/L (≈ 127 µM) and the MIC [12] was 16 mg/L (≈ 31.6 µM). The MIC [13] was 32 mg/L (≈ 63.3 µM), the MIC [14] was 16 mg/L (≈ 31.6 µM) and the MIC [15] was 64 mg/L (≈ 127 µM). It also gave an MIC [16] of 128 mg/L (≈ 253 µM), an MIC [17] of 32 mg/L (≈ 63.3 µM) and an MIC [18] of 4 mg/L (≈ 7.91 µM). It also gave an MIC [19] of 1 mg/L (≈ 1.98 µM), an MIC [20] of under 0.008 mg/L and an MIC [21] of 64 mg/L (≈ 127 µM). For the same compound, the MIC [22] was 64 mg/L (≈ 127 µM), the MIC [23] was 32 mg/L (≈ 63.3 µM) and the MIC [24] was 16 mg/L (≈ 31.6 µM). It also gave an MIC [25] of over 128 mg/L, an MIC [26] of over 128 mg/L and an MIC [27] of 8 mg/L (≈ 15.8 µM). It also gave an MIC [28] of 16 mg/L (≈ 31.6 µM), an MIC [29] of 8 mg/L (≈ 15.8 µM) and an MIC [30] of 8 mg/L (≈ 15.8 µM). For the same compound, the MIC [31] was 128 mg/L (≈ 253 µM), the MIC [32] was 64 mg/L (≈ 127 µM) and the MIC [33] was 128 mg/L (≈ 253 µM). It also gave an MIC [34] of over 128 mg/L.
For CC1(CNC2CC2)CN(c2nc3c(cc2F)c(=O)c(C(=O)O)cn3C2CC2)C/C1=N/OCc1ccccc1 (stereo not drawn), the MIC [1] was 128 mg/L (≈ 246 µM), the MIC [2] was over 128 mg/L and the MIC [3] was 64 mg/L (≈ 123 µM). It also gave an MIC [4] of 2 mg/L (≈ 3.85 µM), an MIC [5] of 128 mg/L (≈ 246 µM) and an MIC [6] of 0.5 mg/L (≈ 0.962 µM). It also gave an MIC [7] of 64 mg/L (≈ 123 µM), an MIC [8] of 4 mg/L (≈ 7.7 µM) and an MIC [9] of 1 mg/L (≈ 1.92 µM). For the same compound, the MIC [10] was 128 mg/L (≈ 246 µM), the MIC [11] was 16 mg/L (≈ 30.8 µM) and the MIC [12] was 8 mg/L (≈ 15.4 µM). For the same compound, the MIC [13] was 2 mg/L (≈ 3.85 µM), the MIC [14] was 4 mg/L (≈ 7.7 µM) and the MIC [15] was 64 mg/L (≈ 123 µM). For the same compound, the MIC [16] was 128 mg/L (≈ 246 µM), the MIC [17] was 2 mg/L (≈ 3.85 µM) and the MIC [18] was 0.5 mg/L (≈ 0.962 µM). It also gave an MIC [19] of 0.25 mg/L (≈ 0.481 µM), an MIC [20] of under 0.008 mg/L and an MIC [21] of 128 mg/L (≈ 246 µM). It also gave an MIC [22] of 64 mg/L (≈ 123 µM), an MIC [23] of 32 mg/L (≈ 61.6 µM) and an MIC [24] of 2 mg/L (≈ 3.85 µM). The MIC [25] was over 128 mg/L, the MIC [26] was over 128 mg/L and the MIC [27] was 4 mg/L (≈ 7.7 µM). The MIC [28] was 2 mg/L (≈ 3.85 µM), the MIC [29] was 2 mg/L (≈ 3.85 µM) and the MIC [30] was 0.5 mg/L (≈ 0.962 µM). The MIC [31] was 128 mg/L (≈ 246 µM), the MIC [32] was 64 mg/L (≈ 123 µM) and the MIC [33] was over 128 mg/L. The MIC [34] was over 128 mg/L.
